TRPC6 act: activators of mouse TRPC6 channel. Q61143. HEK293-TRPC6 membrane potential dye fluorescence; hits give high values. B-score at 10 µM. 310,000 tested, 0.13% active. AID 2550;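 active = B-score of the integrated fluorescence ratio above library mean plus 3 SD, and starting fluorescence ratio within library mean plus 5 SD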;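 note: higher score means more depolarization so channel activation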
TRPC4 potent: allosterically enhances the mouse TRPC4 cation channel. 310,000 tested, 0.42% active. B-score at 10 µM. HEK293 TRPC4beta/mu-opioid, DAMGO EC20, Fluo-4 Ca2+ flux; hits give high values. AID 2227;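 active = B-score of calcium response area above 5 SD of library B-scores, with initial fluorescence ratio within 5 SD of library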;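 note: B-score of integrated fluorescence ratio over time as area under calcium response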
Target sequence (Q9QUQ5 whole entry, looked up): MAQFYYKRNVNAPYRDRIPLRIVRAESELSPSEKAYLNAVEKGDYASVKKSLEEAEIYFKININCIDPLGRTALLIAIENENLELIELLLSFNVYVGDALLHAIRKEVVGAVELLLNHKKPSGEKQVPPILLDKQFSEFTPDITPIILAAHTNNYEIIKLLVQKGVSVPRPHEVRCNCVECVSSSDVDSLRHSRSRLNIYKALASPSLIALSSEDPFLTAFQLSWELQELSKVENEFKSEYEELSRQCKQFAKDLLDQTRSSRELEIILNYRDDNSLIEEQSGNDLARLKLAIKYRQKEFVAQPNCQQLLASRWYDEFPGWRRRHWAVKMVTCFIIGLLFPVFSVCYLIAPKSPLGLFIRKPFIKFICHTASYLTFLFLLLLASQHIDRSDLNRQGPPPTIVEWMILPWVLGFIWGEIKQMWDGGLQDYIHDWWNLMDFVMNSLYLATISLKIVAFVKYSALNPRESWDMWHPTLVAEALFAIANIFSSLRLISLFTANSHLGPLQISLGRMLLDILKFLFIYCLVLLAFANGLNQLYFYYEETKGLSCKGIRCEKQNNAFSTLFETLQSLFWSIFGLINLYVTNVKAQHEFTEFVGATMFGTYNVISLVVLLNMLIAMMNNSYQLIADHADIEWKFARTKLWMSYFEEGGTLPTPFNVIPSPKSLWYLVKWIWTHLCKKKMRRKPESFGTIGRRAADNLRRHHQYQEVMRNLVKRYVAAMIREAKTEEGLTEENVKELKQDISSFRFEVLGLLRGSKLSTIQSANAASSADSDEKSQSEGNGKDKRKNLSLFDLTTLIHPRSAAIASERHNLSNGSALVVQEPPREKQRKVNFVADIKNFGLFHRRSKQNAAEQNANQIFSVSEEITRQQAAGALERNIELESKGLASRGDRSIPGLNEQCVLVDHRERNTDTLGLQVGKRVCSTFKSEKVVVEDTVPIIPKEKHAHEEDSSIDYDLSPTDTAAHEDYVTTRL
TRPC4 act: TRPC4 (mouse) channel activation. Q9QUQ5. 310,000 tested, 0.49% active. B-score at 10 µM. HEK293 TRPC4beta/mu-opioid, Fluo4 calcium fluorescence; hits give high values. AID 2237;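 active = B-score above 5 SD of library B-scores, and initial fluorescence ratio not above library mean plus 5 SD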;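 note: positive B-score marks a calcium rise read as TRPC4 activation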
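Test system: HEK293 cells stably co-expressing mouse TRPC4beta and mu-opioid receptor | Schedule: Fluo4 dye loading 45 min at room temperature, 110 s recording | Measured by: Kinetic Fluo4 calcium fluorescence, 5 s baseline at 1 Hz | Evaluation: B score of integrated ratio | Controls: Buffer (low) and maximal DAMGO (high)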
TRPC6 inh: blocks the mouse TRPC6 cation channel; Q61143; HEK293-TRPC6, membrane potential dye, ACh-evoked depolarization; hits give low values; B-score at 10 µM; 310,000 tested, 1.1% active; AID 2553;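 active = B-score under library mean minus 3 SD, initial fluorescence not abnormally high, positive integrated signal ratio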;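 note: B-score derived from integrated fluorescence ratio over the kinetic read; more negative B-score means stronger inhibition of depolarization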
TRPC4 block: inhibitors of mouse TRPC4 channel; Q9QUQ5; HEK293 TRPC4beta/mu-opioid, DAMGO-evoked Fluo4 calcium flux; hits give low values; 300,000 tested, 0.39% active; B-score at 10 µM;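 active = B-score over 3 SD under the library average, no early fluorescence shift, positive overall ratio signal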
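Assay system: HEK293 cells with stable TRPC4beta plus mu-opioid receptor expression. Dosing: single dose. Measured by: Fluo4 Ca2+ flux fluorescence. Also added: DAMGO in two steps, submaximal then maximal. Read-out: B score from integrated Fluo4 fluorescence ratio.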
TRPC4 spec 2: second selectivity test of TRPC6 inhibitors: effect on mouse TRPC4; shares compounds with TRPC6 inh; HEK293 TRPC4/MOR, membrane potential dye fluorescence; channel activated by saturating DAMGO dose; inhibition, % at 10 µM; 920 tested, 42% active;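 active = compounds whose fluorescence signal differed from control wells by over 3 SD, either direction, in both duplicate plates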
TRPC4 spec: mouse TRPC4 off-target activity of TRPC6 inhibitors; shares compounds with TRPC6 inh; HEK293 TRPC4/mu-opioid, membrane potential fluorescence; activity change, negative = inhibition, % at 10 µM; 920 tested, 61% active;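 active = rise or fall in signal beyond 3 SD of buffer-only wells in both replicate plates, either sign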;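 note: integrated kinetic ratio of fluorescence range over baseline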
HEK293 MPD ctr 2-1: second check of TRPC6 inhibitor effects in parental HEK293 cells. 920 tested, 31% active. signal change vs control, % at 10 µM. parental HEK293 membrane potential dye fluorescence; maximal acetylcholine challenge after compound addition. shares compounds with TRPC6 inh;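 active = membrane potential signal moving either way by over 3 SD of the maximum-effect control, in both duplicate plates, meaning non-specific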
HEK293 MPD ctr-1: counter-screen for TRPC6 inhibitors: effect in parental HEK293 cells; parental HEK293 membrane potential dye fluorescence; AID 2780; shares compounds with TRPC6 inh; membrane potential signal change, % at 10 µM; 920 tested, 60% active;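 active = membrane potential signal shifting up or down by more than 3 SD of buffer-only wells, on both duplicate plates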
HEK293 MPD ctr-2: counter-screen for TRPC6 modulators: effect in parental HEK293 cells; shares compounds with TRPC6 inh; 2,400 tested, 51% active; AID 488924; membrane potential signal change, % at 10 µM; membrane potential dye fluorescence;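 active = membrane potential signal moves up or down beyond 5 SD from buffer-only wells, on both duplicate plates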
HEK293 MPD ctr 2-2: parental HEK293 nonspecific activity of TRPC6 modulators, second screen | inhibition, % at 10 µM | 2,400 tested, 14% active | membrane potential dye fluorescence; after compound, maximal acetylcholine stimulation | shares compounds with TRPC6 inh;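 active = membrane potential signal drops by more than 5 SD from the mean control signal, in both duplicate plates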;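 note: plate controls were acetylcholine ECmax control wells for no effect and buffer only wells for full effect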
TRPC4/MOR mod: mouse TRPC4 off-target activity of TRPC6 modulators; percent change from control (negative = decrease, positive = increase), % at 10 µM; 2,400 tested, 69% active; shares compounds with TRPC6 inh; AID 488927; HEK293 TRPC4/mu-opioid, membrane potential fluorescence;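 active = membrane potential signal moved up or down beyond 5 SD of buffer control wells, in both duplicate plates, actives on both sides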;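 note: plate controls were assay buffer wells for no effect and DAMGO maximal-effect wells for full effect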
TRPC4 ctr inh 2: mouse TRPC4 off-target activity of TRPC6 modulators, second screen; shares compounds with TRPC6 inh; inhibition, % at 10 µM; 2,400 tested, 55% active; HEK293 TRPC4/mu-opioid, membrane potential dye fluorescence; stimulated with maximal-effect DAMGO;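 active = drop in membrane potential signal beyond 5 SD of the control wells in both duplicate plates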;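 note: TRPC4 counter screen for TRPC6 hits run under conditions tuned for TRPC6 not TRPC4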
TRPC6 inh conf: confirmation of mouse TRPC6 inhibitors | shares compounds with TRPC6 inh | HEK293-TRPC6, membrane potential dye, ACh-evoked depolarization | inhibition, % at 10 µM | 3,300 tested, 43% active | AID 488960;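 active = fluorescence ratio falls more than 5 SD below the full-stimulation control mean, in both duplicate runs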;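 note: integrated fluorescence ratio of peak minus minimum over baseline after agonist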
TRPC6 act conf: confirmation of mouse TRPC6 activators. HEK293-TRPC6 membrane potential dye fluorescence, FDSS. shares compounds with TRPC6 inh. activation, % at 10 µM. 2,800 tested, 11% active;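 active = ratio signal rise beyond 5 SD above unstimulated control wells' mean, seen in both duplicate runs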;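 note: plate controls were buffer EC0 wells for no effect and acetylcholine ECmax response for full effect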
Active calls of the source: *; i = inactive; x = no result shown; + = active, no number. The list is not random: actives were taken first. Their share in the collection is about 2.3%.

SMILES	TRPC6 act	TRPC4 potent	TRPC4 act	TRPC6 inh	TRPC4 block	TRPC4 spec 2	TRPC4 spec	HEK293 MPD ctr 2-1	HEK293 MPD ctr-1	HEK293 MPD ctr-2	HEK293 MPD ctr 2-2	TRPC4/MOR mod	TRPC4 ctr inh 2	TRPC6 inh conf	TRPC6 act conf
COC(=O)c1ccc(S(=O)(=O)N2CCCCCC2)n1C	i	i	i	-5.43*	i	x	x	x	x	i	i	7.5%*	i	i	i
CCN(CC)CCSc1nnc2c3cc(C)ccc3n(Cc3ccccc3)c2n1	i	i	i	-7.12*	i	27.0%*	13.9%*	i	-213.0%*	x	x	x	x	i	i
CCCc1nn2c(=O)cc(CSCC(=O)Nc3ccc(OC)cc3)nc2s1	i	i	i	i	i	x	x	x	x	x	x	x	x	x	x
C=COCCNC(=S)N1CCOCCOCCN(C(=S)NCCOC=C)CCOCC1	i	i	i	-4.99*	i	x	x	x	x	i	i	i	39.5%*	i	i
COc1ccccc1C1CCN(C(=O)c2ccc(Cl)cc2)CC1	i	i	i	i	i	x	x	x	x	x	x	x	x	x	x
COc1ccc(-c2csc(N(CCCN(C)C)C(=O)c3ccc(C)cc3)n2)cc1	i	i	i	-6.49*	i	x	x	x	x	i	i	i	81.5%*	56.0%*	i
COc1ccc(C2=CSC3=NCCN23)cc1Br	i	i	i	-5.22*	i	x	x	x	x	i	i	i	35.5%*	i	i
CCC(=O)N(C(=O)CC)N1CCN(c2ccncc2S(=O)(=O)N2CCCCC2)CC1	i	i	i	i	i	x	x	x	x	x	x	x	x	x	x
CCOC(=O)C1Cc2c([nH]c3ccccc23)CN1 (stereo unspecified)	i	i	i	-8.64*	i	i	i	i	-0.1%*	x	x	x	x	i	i
CCOC(=O)c1c(C)n(C)c2ccc(O)c(CN(CC)CC)c12	i	i	i	-6.45*	i	x	x	x	x	-112.0%*	i	-14.0%*	52.5%*	54.0%*	i
Cc1ccc(Cn2c(=N)c(C(=O)NCCN3CCOCC3)cc3c(=O)n4ccccc4nc32)cc1	i	19*	i	-6.59*	i	x	x	x	x	-70.5%*	98.5%*	-14.0%*	47.0%*	39.5%*	i
Cc1cc(Br)ccc1OCCCCNC(C)(C)C	i	i	i	i	i	x	x	x	x	x	x	x	x	x	x
Cc1ccccc1C(=O)N1CCN(c2ccc([N+](=O)[O-])c(N3CCOCC3)c2)CC1	i	i	i	-5.37*	i	x	x	x	x	i	i	i	i	i	i
C/C(N)=C(/C#N)C(=O)COC(=O)C(NS(=O)(=O)c1ccc(Cl)cc1)C(C)O (stereo unspecified)	i	i	i	-5.43*	i	x	x	x	x	i	i	i	i	i	i
CC(C)N1CCc2c(sc(NC(=S)NC(=O)c3ccccc3)c2C#N)C1	48.2*	i	71*	i	i	x	x	x	x	i	i	8.0%*	i	i	i
CSc1nc(SCC(=O)NCC2CCCO2)c2c3c(sc2n1)CN(C)CC3 (stereo unspecified)	i	i	i	-4.99*	i	x	x	x	x	-134.5%*	i	-28.5%*	i	i	i
COc1ccccc1CNC1CCCc2ccccc21 (stereo unspecified)	i	i	i	-7.43*	i	i	19.9%*	i	9.1%*	x	x	x	x	64.8%*	x
CCN(CC)c1nc(Nc2ccc([N+](=O)[O-])cc2)nc(N(CC)CC)n1	i	i	i	i	i	x	x	x	x	x	x	x	x	x	x
CCN(CC)CCCNC(=O)c1ccc2c(Cl)c3c(nc2c1)CCCC3	i	i	i	i	i	x	x	x	x	x	x	x	x	x	x
N#Cc1c(NCCN)nc(-c2ccco2)c2c1CCCC2	i	i	i	-8.56*	i	x	x	x	x	-258.5%*	89.0%*	-46.0%*	75.0%*	76.5%*	i
N#CC/C(N)=N/Nc1nc2ccccc2nc1Cc1ccccc1	i	i	i	i	i	x	x	x	x	x	x	x	x	x	x
CCN(CC)CCCN(C(=O)c1ccc(OC)cc1)c1nc(-c2ccc(OC)cc2)cs1	i	i	i	-9.11*	i	23.5%*	-17.6%*	i	i	x	x	x	x	77.3%*	i
COc1ccc(NC(=O)C2CCCN(S(=O)(=O)c3ccc4c(c3)CC(C)N4C(C)=O)C2)cc1 (stereo unspecified)	i	i	i	i	i	x	x	x	x	x	x	x	x	x	x
CN1CCN(C2Cc3ccccc3Sc3cc(C(F)(F)F)ccc32)CC1 (stereo unspecified)	i	i	i	i	i	x	x	x	x	x	x	x	x	x	x
O=[N+]([O-])c1cccc(-c2c[n+]3c(n2-c2ccccc2)SCC3)c1	i	i	i	-5.2*	i	x	x	x	x	i	i	i	34.0%*	47.0%*	i
CN1CCCN(S(=O)(=O)c2ccc(O)c(C(=O)O)c2)CC1	i	i	i	i	i	x	x	x	x	x	x	x	x	x	x

Assay outcomes as filed in PubChem BioAssay.
